{"source": "ChEMBL document CHEMBL4699493", "about": "“Development of Bis-cyclic Imidazolidine-4-one Derivatives as Potent Antibacterial Agents” (J Med Chem, 2020)", "key": {"[1]": {"system": "HeLa", "assay": "Cytotoxicity against human HeLa cells after 24 hrs by MTT assay", "type": "cell-based", "outline": "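HeLa cells seeded at 5 × 10^3 cells/well, attached 24 h at 37 °C, 5% CO2, then exposed to a range of compound concentrations in growth medium for 24 h. Viability read with CCK-8 reagent, absorbance at 490 nm after 1 h. Triplicate wells, three repeats.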"}, "[2]": {"system": "Klebsiella pneumoniae", "assay": "Antibacterial activity against Klebsiella pneumoniae ATCC 13383 in presence of monovalent Na+ and K+", "type": "functional", "outline": "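MIC by the standard broth dilution method, in medium made by dissolving TSB powder in 1× PBS (7.5 g per 250 mL), autoclaved, to supply Na+ and K+. Inoculum of log-phase bacteria at 10^6 CFU/mL. MIC = lowest concentration completely inhibiting growth.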"}, "[3]": {"system": "Escherichia coli", "assay": "Bactericidal activity against Escherichia coli ATCC 25922 at 24 to 48 microg/ml measured after 30 mins by time kill assay", "type": "functional, organism-based", "settings": "dose microg/ml 24-48, time 30.0 min", "outline": "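Mid-log bacteria at 10^6 CFU/mL incubated with compound (12, 24, 48 μg/mL) at 37 °C for 10, 30, 60, 120 min; untreated control. Mixtures diluted 10^4-fold, plated on TSB agar, incubated 20 h at 37 °C, colonies counted and plotted against time. Three repeats.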"}, "[4]": {"system": "Cell membrane", "assay": "Induction of cell membrane depolarization in Escherichia coli ATCC 25922 assessed as increase in fluorescence intensity measured after 30 mins by DiSC3 staining based fluorescence spectroscopic technique", "type": "subcellular", "outline": "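Mid-log E. coli washed in 5 mM HEPES/5 mM glucose and resuspended in HEPES/glucose/100 mM KCl to OD600 about 0.05. DiSC3(5) added (8 μL of a 10 μM solution per 200 μL). Fluorescence (ex 622 nm, em 670 nm) read at room temperature for 30 min, then compound added at 0.5, 1, 2 and 4 × MIC and monitoring continued. Controls: untreated and 1% Triton X-100. Three repeats in duplicate.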"}, "[5]": {"system": "Cell membrane", "assay": "Induction of inner membrane permeabilization in Escherichia coli ATCC 25922 at 2 times MIC measured for 12 mins by propidium iodide staining based fluorescence microscopic analysis", "type": "functional, subcellular", "outline": "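Mid-log bacteria pelleted at 1000g, washed three times in 5 mM HEPES/5 mM glucose, and resuspended to 10^6 CFU/mL. PI added (50 μL of a 10 μM solution to 150 μL of cells). Fluorescence (ex 535 nm, em 617 nm) read every 2 min for about 8 min, then compound added and reading continued for 12 min. Water added as the no-drug control. Three repeats.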"}, "[6]": {"system": "Cell membrane", "assay": "Induction of cell membrane disruption in Escherichia coli ATCC 25922 at 2 times MIC after 2 hrs by transmission electron microscopic analysis", "type": "subcellular", "outline": "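Bacteria at 10^6 CFU/mL treated with compound at 2 × MIC for 2 h at 37 °C; untreated controls included. Cells pelleted, washed three times in PBS, resuspended in deionized water, dropped onto grids, blotted, vacuum-dried at 50 °C for 30 s, and imaged by TEM.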"}, "[7]": {"system": "Cell membrane", "assay": "Induction of cell membrane disruption in methicillin-resistant Staphylococcus aureus ATCC 33591 at 2 times MIC after 2 hrs by transmission electron microscopic analysis", "type": "subcellular", "outline": "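Bacteria at 10^6 CFU/mL were treated at 2× MIC for 2 h at 37 °C, pelleted, washed three times in PBS and resuspended in deionized water. Samples were dropped on grids, blotted, dried under vacuum at 50 °C for 30 s, then imaged by TEM. Untreated control.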"}, "[8]": {"system": "Staphylococcus aureus", "assay": "Antibacterial activity against methicillin-resistant Staphylococcus aureus ATCC 33591 measured for 13 passages", "type": "functional, organism-based", "outline": "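Serial-passage resistance test. A first MIC was run by TSB broth microdilution. Bacteria from the well after the last clear well were resuspended to about 10^6 CFU/mL for the next MIC. This was repeated for 13 passages.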"}}, "note": "Activity calls are given as the source filed them. No cut-off for these calls is given here."}
{"smiles": "CCCCCCCCCC(=O)N[C@@H](CCCCN)CN1CC(=O)N(c2ccc(N3CN(C[C@H](CCCCN)NC(=O)CCCCCCCCC)CC3=O)cc2)C1", "values": [{"measurement": "IC50", "setting": "[1]", "result": 74.8, "unit": "µg/mL"}, {"measurement": "MIC", "setting": "[2]", "result": 7, "unit": "µg/mL"}, {"measurement": "Activity", "setting": "[3]", "result": "Active"}, {"measurement": "Activity", "setting": "[4]", "result": "Dose-dependent effect"}, {"measurement": "Activity", "setting": "[5]", "result": "Active"}, {"measurement": "Activity", "setting": "[6]", "result": "Active"}, {"measurement": "Activity", "setting": "[7]", "result": "Active"}, {"measurement": "Activity", "setting": "[8]", "result": "Active"}]}
